# Results from different studies.
# Compare with care: the assays were run in different laboratories.
# CYP2C9: Cytochrome P450 2C9 (CYP2C9, Homo sapiens, UniProt P11712)
SMILES,target or system,test,test system,setting,measurement,result
CCC[C@@](N)(CO)CCc1ccc(OCCCCCC(C)C)cc1,CYP2C9,"enzyme activity, inhibitor",,,IC50,> 50 µM
CCCCCCCCCCOc1cc2c(O)c(C(=O)OCC)cnc2cc1OCC,CHO,cell growth or viability,,72 h,IC50,> 100 µM
COc1ccc(S(=O)(=O)Oc2ccc3c(c2)Oc2nc4c(c(N)c2C3c2cccc(OC)c2)CCCC4)cc1 (stereo not drawn),SH-SY5Y,"cell growth or viability, MTT",,100 µM,viability,48.9%
COC(=O)C1CCN(C(=O)c2ccc(NCc3cnc4nc(N)nc(N)c4n3)cc2)CC1,CYP2C9,"enzyme activity, inhibitor, luciferase",,10 µM,inhibition,-7.15%
Nc1c2c(nc3c1C(c1cccc([N+](=O)[O-])c1)c1ccc(OS(=O)(=O)c4ccc(F)cc4)cc1O3)CCCC2 (stereo not drawn),SH-SY5Y,"cell growth or viability, MTT",,25 µM,viability,48.8%
Cc1cc(C)nc(Nc2ncc(C(=O)NCCc3c(C)[nH]c4ccccc34)cn2)c1,,metabolic stability,"male Sprague-Dawley rat, hepatocytes",1 µM,half-life,22 min
Nc1c2c(nc3c1C(c1ccc(Cl)c(Cl)c1)c1ccc(OCC(=O)c4ccccc4)cc1O3)CCCC2 (stereo not drawn),SH-SY5Y,"cell growth or viability, MTT",,25 µM,viability,45.9%
CN1CCCCC1Cn1cc(C(=O)c2cc([N+](=O)[O-])ccc2I)c2ccccc21 (racemic),,metabolic stability,"rat, liver microsomes",,half-life,13.7 min
CCCCCn1cc(C(=O)Nc2cccc3ccccc23)c2ccccc21,,metabolic stability,"Sprague-Dawley rat, liver microsomes","1 µM, pH 7.4",half-life,2.21 min
COc1cc2c(cc1NC(=O)c1ccc(C(C)(C)C#N)cc1)CCCCC2,NHDF,"cell growth or viability, ATP luminescence",,24 h,CC50,3.57 µM
C[C@]12CC[C@H](n3ccnc3)CC1=CC[C@@H]1[C@@H]2CC[C@]2(C)C(n3cnc4ccccc43)=CC[C@@H]12.Cl.Cl,,,"male CD-1 mouse, plasma","intravenous, 1 mg/kg",AUC(0-t),1870 ng·h/mL
Nc1c2c(nc3c1C(c1ccc(Cl)c(Cl)c1)c1ccc(OCC(=O)c4ccc(Cl)cc4)cc1O3)CCCC2 (stereo not drawn),SH-SY5Y,"cell growth or viability, MTT",,6.3 µM,viability,71.6%
